Measurements gathered from unrelated publications.
Compare with care: the assays were run in different laboratories.

CN1CCN(S(=O)(=O)c2ccc(-c3ccc4c(Nc5ccc(C(F)(F)F)nc5)ccnc4c3)cc2)CC1 — EC50 (Plasmodium falciparum; parasite growth; D6; drug-resistant strain, blood stage): 160 nM
CS(=O)(=O)c1ccc2c(c1)C(=O)CCc1ccccc1C(=O)N2 — IC50 (L6; cell growth or viability): > 300000 nM
COc1ccc(Nc2ccnc3cc(-c4cn[nH]c4)ccc23)cc1Cl — EC50 (Plasmodium falciparum; parasite growth; D6; drug-resistant strain, blood stage): 250 nM
O=C1Nc2ccccc2C(=O)CCc2ccccc21 — IC50 (L6; cell growth or viability): 53000 nM
CCn1cc(-c2ccccn2)c(=O)c2cc(F)c(N3CCC(C)CC3)cc21 — EC50 (Plasmodium falciparum; parasite growth; 3D7; 72 h, blood stage): > 10000 nM
CN1CCN(S(=O)(=O)c2ccc(-c3ccc4c(Nc5ccc(Cl)cn5)ccnc4c3)cc2)CC1 — EC50 (Plasmodium falciparum; parasite growth; D6; drug-resistant strain, blood stage): 250 nM
O=C1C(O)=C([C@H]2CC[C@H](c3ccc(Cl)cc3)CC2)C(=O)c2ccccc21 — EC50 (Plasmodium falciparum; parasite growth; 3D7; blood stage): 1.6 nM
O=C1Nc2ccccc2C(=O)CCc2ccc(O)cc21 — IC50 (L6; cell growth or viability): 200000 nM
CCn1cc(-c2nc(C)no2)c(=O)c2cc(F)c(N3CCC(C)CC3)cc21 — EC50 (Plasmodium falciparum; parasite growth; 3D7; 72 h, blood stage): 19 nM
CC(=O)Nc1cccc(-n2c(=O)n(C3CC3)c(=O)c3c(Nc4ccc(I)cc4F)n(C)c(=O)c(C)c32)c1 — viability (SW1417; cell growth or viability, resazurin; 1.56 nM, 72 h): 80.5%
